# Experiments:
# Mus musculus [1] = experiment: Induction of weight loss in C3H/HeN mouse at 4.2 umol/kg, ip after 60 days (reference value: 27.7 +/- 4.6 %); assay type: functional
# Mus musculus [2] = experiment: Induction of weight loss in C3H/HeN mouse at 4.2 umol/kg, ip after 60 days (reference value: 33.3 +/- 5.0 %); assay type: functional
# Mus musculus [3] = experiment: Toxicity in C3H/HeN mouse assessed as mortality at 12.6 umol/kg, ip; assay type: organism-based; conditions: in vivo
# Method in brief: (§1)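 Male C3H/HeN mice, about 50 days old, in groups of 4. Baseline body weight and food and water intake were recorded for 7–10 days before treatment. A single ip injection in 42% aqueous DMSO was given on day 1, with vehicle-only controls. Body weight and food and water intake were then monitored 2–3 times per week for 60 days, with deaths noted.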
# Mus musculus [4] = experiment: Induction of weight loss in C3H/HeN mouse at 37.8 umol/kg, ip after 60 days (reference value: 35.6 +/- 3.1 %); assay type: functional
# Mus musculus [5] = experiment: Toxicity in C3H/HeN mouse assessed as mortality at 4.2 umol/kg, ip; assay type: organism-based; conditions: in vivo; method in brief: as §1
# Mus musculus [6] = experiment: Induction of weight loss in C3H/HeN mouse at 0.47 umol/kg, ip after 60 days (reference value: 27.7 +/- 4.6 %); assay type: functional
# Mus musculus [7] = experiment: Induction of weight loss in C3H/HeN mouse at 12.6 umol/kg, ip after 60 days (reference value: 18.8 +/- 1.8 %); assay type: functional
# Mus musculus [8] = experiment: Induction of weight loss in C3H/HeN mouse at 37.8 umol/kg, ip after 60 days (reference value: 31.5 +/- 8.2 %); assay type: functional
# Mus musculus [9] = experiment: Induction of weight loss in C3H/HeN mouse at 0.42 umol/kg, ip after 60 days (reference value: 23.6 +/- 3.7 %); assay type: functional
# Mus musculus [10] = experiment: Induction of weight loss in C3H/HeN mouse at 0.14 umol/kg, ip after 60 days (reference value: 41.6 +/- 8.7 %); assay type: functional
# Mus musculus [11] = experiment: Induction of weight loss in C3H/HeN mouse at 1.4 umol/kg, ip after 60 days (reference value: 26.1 +/- 7.9 %); assay type: functional
# Mus musculus [12] = experiment: Induction of weight loss in C3H/HeN mouse at 1.4 umol/kg, ip after 60 days (reference value: 31.5 +/- 8.2 %); assay type: functional
# Mus musculus [13] = experiment: Toxicity in C3H/HeN mouse assessed as perceptible deterioration in health at 4.2 uM/kg, ip after 60 days; assay type: organism-based; conditions: in vivo, 1440 h
# Method in brief: (§2)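 Male C3H/HeN mice, about 50 days old and in groups of 4, received one ip dose in 42% aqueous DMSO on day 1 after 7–10 days of baseline monitoring; vehicle-only animals served as controls. Food and water intake and body weight were recorded 2–3 times weekly for 60 days. General health was checked by observing clinical signs.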
# Mus musculus [14] = experiment: Toxicity in C3H/HeN mouse assessed as difficulty in drinking at 4.2 uM/kg, ip after 60 days; assay type: organism-based; conditions: in vivo, 1440 h
# Mus musculus [15] = experiment: Toxicity in C3H/HeN mouse assessed as difficulty in eating at 4.2 uM/kg, ip after 60 days; assay type: organism-based; conditions: in vivo, 1440 h
# Mus musculus [16] = experiment: Induction of weight loss in C3H/HeN mouse at 4.2 umol/kg, ip after 60 days (reference value: 30.1 +/- 5.9 %); assay type: functional
# Mus musculus [17] = experiment: Toxicity in C3H/HeN mouse assessed as loss of appetite at 4.2 uM/kg, ip after 60 days; assay type: organism-based; conditions: in vivo, 1440 h; method in brief: as §2
# Mus musculus [18] = experiment: Induction of weight loss in C3H/HeN mouse at 12.6 umol/kg, ip after 60 days (reference value: 41.6 +/- 8.7 %); assay type: functional
# Mus musculus [19] = experiment: Toxicity in C3H/HeN mouse assessed as mortality at 117 umol/kg, ip; assay type: organism-based; conditions: in vivo; method in brief: as §1
# Mus musculus [20] = experiment: Induction of weight loss in C3H/HeN mouse at 50.2 umol/kg, ip after 60 days (reference value: 27.4 +/- 9.4 %); assay type: functional
# Mus musculus [21] = experiment: Induction of weight loss in C3H/HeN mouse at 37.8 umol/kg, ip after 60 days (reference value: 23.9 +/- 4.6 %); assay type: functional
# Mus musculus [22] = experiment: Induction of weight loss in C3H/HeN mouse at 377 umol/kg, ip after 60 days (reference value: 24.5 +/- 3.5 %); assay type: functional
# Mus musculus [23] = experiment: Induction of weight loss in C3H/HeN mouse at 1130 umol/kg, ip after 18 days (reference value: 12.8 +/- 1.5 %); assay type: functional
# Mus musculus [24] = experiment: Induction of weight loss in C3H/HeN mouse at 4.2 umol/kg, ip after 60 days (reference value: 26.1 +/- 7.8 %); assay type: functional
# Mus musculus [25] = experiment: Toxicity in C3H/HeN mouse assessed as mortality at 4.2 umol/kg, ip after 15 days; assay type: organism-based; conditions: in vivo, 360 h; method in brief: as §1
smiles,measurement,setting,value
Cn1c(C[N+](C)(C)Cc2ccc(/C=C/C(=O)N3CC(CCl)c4c3cc(O)c3ccccc43)cc2)ccc1[N+](=O)[O-].[Br-] (centres undefined),Activity,Mus musculus [1],18.8%
Cn1c(C[N+](C)(C)CCCCCC(=O)N2CC(CCl)c3c2cc(N)c2ccccc32)ccc1S(C)(=O)=O.O=C([O-])C(F)(F)F (centres undefined),Activity,Mus musculus [2],16.8%
same,Activity,Mus musculus [3],Toxic
CC1CN(C(=O)/C=C/c2ccc(C[N+](C)(C)Cc3ccc(S(C)(=O)=O)n3C)cc2)c2cc(N)c3ccccc3c21.[Br-] (centres undefined),Activity,Mus musculus [4],30.4%
C[N+](C)(C)Cc1ccc(/C=C/C(=O)N2CC(CCl)c3c2cc(N)c2ccccc32)cc1.[Cl-] (centres undefined),Activity,Mus musculus [5],Toxic
same,Activity,Mus musculus [6],17%
Cn1c(C[N+](C)(C)Cc2ccc(/C=C/C(=O)N3CC(CO)c4c3cc(N)c3ccccc43)cc2)ccc1[N+](=O)[O-].[Br-] (centres undefined),Activity,Mus musculus [7],23.7%
same,Activity,Mus musculus [8],18.8%
Cn1c(C[N+](C)(C)Cc2ccc(/C=C/C(=O)N3CC(CCl)c4c3cc(N)c3ccccc43)cc2)ccc1S(C)(=O)=O.[Br-] (centres undefined),Activity,Mus musculus [9],-7.6%
same,Activity,Mus musculus [10],44.1%
same,Activity,Mus musculus [11],-22.8%
Cn1c(C[N+](C)(C)Cc2ccc(/C=C/C(=O)N3CC(CCl)c4c3cc(N)c3ccccc43)cc2)ccc1[N+](=O)[O-].[Br-] (centres undefined),Activity,Mus musculus [12],19%
same,Activity,Mus musculus [13],Non-toxic
same,Activity,Mus musculus [14],Non-toxic
same,Activity,Mus musculus [15],Non-toxic
same,Activity,Mus musculus [16],-4.1%
same,Activity,Mus musculus [6],38.3%
same,Activity,Mus musculus [17],Non-toxic
CC1CN(C(=O)/C=C/c2ccc(C[N+](C)(C)Cc3ccc([N+](=O)[O-])n3C)cc2)c2cc(N)c3ccccc3c21.[Br-] (centres undefined),Activity,Mus musculus [4],43.2%
same,Activity,Mus musculus [1],26%
Cn1c(C[N+](C)(C)CCCCCCC(=O)N2CC(CCl)c3c2cc(N)c2ccccc32)ccc1S(C)(=O)=O.O=C([O-])C(F)(F)F (centres undefined),Activity,Mus musculus [2],11.6%
same,Activity,Mus musculus [18],2.9%
Cn1c(C[N+](C)(C)Cc2ccc(/C=C/C(=O)N3CC(CO)c4c3cc(N)c3ccccc43)cc2)ccc1S(C)(=O)=O.[Br-] (centres undefined),Activity,Mus musculus [19],Toxic
same,Activity,Mus musculus [20],42.6%
same,Activity,Mus musculus [21],36.8%
CN(N=O)C(=O)N[C@@H](C=O)[C@@H](O)[C@H](O)[C@H](O)CO [STREPTOZOCIN],Activity,Mus musculus [22],23.7%
same,Activity,Mus musculus [23],-22.1%
CN(Cc1ccc(/C=C/C(=O)N2CC(CCl)c3c2cc(N)c2ccccc32)cc1)Cc1ccc([N+](=O)[O-])n1C (centres undefined),Activity,Mus musculus [24],21%
same,Activity,Mus musculus [25],Toxic
